According to ChEMBL document CHEMBL3045981, “Synthesis and insecticidal activities of novel N-sulfenyl-N'-tert-butyl-N,N'-diacylhydrazines. 2. N-substituted phenoxysulfenate derivatives” (2008):
Converted amounts (≈) assume the structure as drawn.

Tests used:
Assay type in all cases: functional
Mythimna separata [1] = experiment: Stomach toxicity against Mythimna separata (Oriental armyworm) fourth-instar larvae reared on compound pre-treated corn leaves assessed as insect mortality at 25 mg/kg measured 4 days post compound treatment
Mythimna separata [2] = experiment: Stomach toxicity against Mythimna separata (Oriental armyworm) fourth-instar larvae reared on compound pre-treated corn leaves assessed as insect mortality at 2.5 mg/kg measured 4 days post compound treatment
Mythimna separata [3] = experiment: Stomach toxicity against Mythimna separata (Oriental armyworm) fourth-instar larvae reared on compound pre-treated corn leaves assessed as insect mortality at 5 mg/kg measured 4 days post compound treatment
Mythimna separata [4] = experiment: Stomach toxicity against Mythimna separata (Oriental armyworm) fourth-instar larvae reared on compound pre-treated corn leaves assessed as insect mortality at 50 mg/kg measured 4 days post compound treatment
Mythimna separata [5] = experiment: Stomach toxicity against Mythimna separata (Oriental armyworm) fourth-instar larvae reared on compound pre-treated corn leaves assessed as insect mortality at 10 mg/kg measured 4 days post compound treatment
Ostrinia furnacalis = experiment: Contact toxicity against Ostrinia furnacalis (Asian corn borer) fourth-instar larvae exposed to compound on thoracic tergite region assessed as insect mortality measured 48 hr post compound treatment
Procedure, shortened: (§1)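 Topical application: each fourth-instar larva received 1 µL of acetone dilution on the thoracic tergite via automatic microapplicator; five to seven concentrations. Acetone-only control. Usually 40 insects per dose, four replicates. Larvae returned to standard rearing at 25 ± 1 °C. Mortality read 48 h after treatment, Abbott-corrected, and LD50 (median lethal dose) derived.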

Spodoptera litura [6] = experiment: Contact toxicity against Spodoptera litura fourth-instar larvae exposed to compound on thoracic tergite region assessed as insect mortality measured 48 hr post compound treatment; procedure, shortened: as §1
Helicoverpa armigera = experiment: Contact toxicity against Helicoverpa armigerafourth-instar larvae exposed to compound on thoracic tergite region assessed as insect mortality measured 48 hr post compound treatment; procedure, shortened: as §1
Spodoptera litura [7] = experiment: Stomach toxicity against Spodoptera litura third-instar larvae reared on compound pre-treated cabbage leaves assessed as insect mortality measured 3 days post compound treatment
Procedure, shortened: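 Leaf-dip: cabbage leaf discs (5 cm × 3 cm) dipped 3 s in test solution, air-dried, placed singly in 80 cm³ boxes. Five third-instar larvae per disc. Water- and acetone-treated leaves as controls. Held at 25 ± 1 °C. Mortality scored on a dead/alive basis 3 days after treatment and Abbott-corrected.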

Row | SMILES | mortality at 2.5 mg/kg (Mythimna separata [2]) | mortality at 5 mg/kg (Mythimna separata [3]) | further results
1 | CCc1ccc(C(=O)N(N(SOc2ccccc2)C(=O)c2cc(C)cc(C)c2)C(C)(C)C)cc1 | 70% | 90% | mortality at 25 mg/kg (Mythimna separata [1]): 100%; mortality at 50 mg/kg (Mythimna separata [4]): 100%; mortality at 10 mg/kg (Mythimna separata [5]): 100%
2 | CC(C)(C)N(C(=O)c1ccc(Cl)cc1)N(SOc1ccc(Cl)cc1)C(=O)c1ccccc1 | 0% | 30% | mortality at 25 mg/kg (Mythimna separata [1]): 100%; mortality at 10 mg/kg (Mythimna separata [5]): 100%
3 | CCc1ccc(C(=O)N(N(SOc2ccc(Cl)cc2Cl)C(=O)c2cc(C)cc(C)c2)C(C)(C)C)cc1 | 40% | 90% | –
4 | Cc1cc(C)cc(C(=O)N(N(SOc2ccc(Cl)cc2)C(=O)c2ccc3c(c2C)OC(C)C3)C(C)(C)C)c1 (stereo not drawn) | 90% | 100% | –
5 | CCc1ccc(C(=O)N(N(SOc2ccc(-c3ccccc3)cc2)C(=O)c2cc(C)cc(C)c2)C(C)(C)C)cc1 | 90% | 100% | –
6 | CCc1ccc(C(=O)N(N(SOc2ccccc2Cl)C(=O)c2cc(C)cc(C)c2)C(C)(C)C)cc1 | 80% | 95% | –
7 | CCc1ccc(C(=O)N(N(SOc2ccc(C)c(C)c2)C(=O)c2cc(C)cc(C)c2)C(C)(C)C)cc1 | 10% | 70% | –
8 | CCc1ccc(C(=O)N(N(SOc2ccccc2Br)C(=O)c2cc(C)cc(C)c2)C(C)(C)C)cc1 | 30% | 100% | –
9 | CCc1ccc(C(=O)N(N(SOc2cccc(C(=O)OC)c2)C(=O)c2cc(C)cc(C)c2)C(C)(C)C)cc1 | 80% | 90% | –
10 | CCc1ccc(C(=O)N(N(SOc2ccc(Br)cc2)C(=O)c2cc(C)cc(C)c2)C(C)(C)C)cc1 | 50% | 100% | –
11 | CCc1ccc(C(=O)N(N(SOc2ccc(C(=O)OC)cc2)C(=O)c2cc(C)cc(C)c2)C(C)(C)C)cc1 | 100% | 100% | –
12 | CCc1ccc(C(=O)N(N(SOc2cccc(Cl)c2)C(=O)c2cc(C)cc(C)c2)C(C)(C)C)cc1 | 80% | 90% | –
13 | COc1cccc(C(=O)N(N(SOc2ccc(Cl)cc2)C(=O)c2cc(C)cc(C)c2)C(C)(C)C)c1C | 100% | 100% | –
14 | CCc1ccc(C(=O)N(N(SOc2ccccc2C(=O)OC)C(=O)c2cc(C)cc(C)c2)C(C)(C)C)cc1 | 60% | 100% | –
15 | Cc1cc(C)cc(C(=O)N(NC(=O)c2ccc3c(c2C)OC(C)C3)C(C)(C)C)c1 (stereo not drawn) [FUXIAN] | 90% | 100% | –
16 | CCc1ccc(C(=O)NN(C(=O)c2cc(C)cc(C)c2)C(C)(C)C)cc1 [TEBUFENOZIDE] | 55% | 95% | LD50 (Ostrinia furnacalis): 59.4 mg/kg; LD50 (Spodoptera litura [6]): 527 mg/kg; LD50 (Helicoverpa armigera): 1310 mg/kg; LC50 (Spodoptera litura [7]): 11.2 µg/mL (≈ 31.7 µM); mortality at 10 mg/kg (Mythimna separata [5]): 100%
17 | CCc1ccc(C(=O)N(N(SOc2ccccc2C)C(=O)c2cc(C)cc(C)c2)C(C)(C)C)cc1 | 60% | 100% | –
18 | Cc1ccc(OSN(C(=O)c2ccccc2)N(C(=O)c2ccccc2)C(C)(C)C)cc1 | – | – | mortality at 25 mg/kg (Mythimna separata [1]): 80%; mortality at 50 mg/kg (Mythimna separata [4]): 100%; mortality at 10 mg/kg (Mythimna separata [5]): 10%
19 | CC(C)(C)N(C(=O)c1ccccc1)N(SOc1ccccc1)C(=O)c1ccccc1 | – | – | mortality at 25 mg/kg (Mythimna separata [1]): 100%; mortality at 50 mg/kg (Mythimna separata [4]): 100%; mortality at 10 mg/kg (Mythimna separata [5]): 0%
20 | CCc1ccc(C(=O)N(N(SOc2ccccc2OC)C(=O)c2cc(C)cc(C)c2)C(C)(C)C)cc1 | 80% | 90% | –
21 | CC(C)(C)N(C(=O)c1ccccc1)N(SOc1ccc(Cl)cc1)C(=O)c1ccccc1 | – | – | mortality at 25 mg/kg (Mythimna separata [1]): 100%; mortality at 50 mg/kg (Mythimna separata [4]): 100%; mortality at 10 mg/kg (Mythimna separata [5]): 0%
22 | COc1cccc(C(=O)NN(C(=O)c2cc(C)cc(C)c2)C(C)(C)C)c1C [METHOXYFENOZIDE] | 100% | 100% | –
23 | CCc1ccc(C(=O)N(N(SOc2ccc(C)cc2)C(=O)c2cc(C)cc(C)c2)C(C)(C)C)cc1 | 30% | 100% | –
24 | CCc1ccc(C(=O)N(N(SOc2cccc(OC)c2)C(=O)c2cc(C)cc(C)c2)C(C)(C)C)cc1 | 50% | 100% | –
25 | CCc1ccc(C(=O)N(N(SOc2ccc(OC)cc2)C(=O)c2cc(C)cc(C)c2)C(C)(C)C)cc1 | 80% | 100% | –
26 | CCc1ccc(C(=O)N(N(SOc2cccc(C)c2)C(=O)c2cc(C)cc(C)c2)C(C)(C)C)cc1 | 70% | 95% | –
27 | CCc1ccc(C(=O)N(N(SOc2c(Cl)cc(Cl)cc2Cl)C(=O)c2cc(C)cc(C)c2)C(C)(C)C)cc1 | 50% | 90% | –
28 | CC(C)(C)N(NC(=O)c1ccccc1)C(=O)c1ccccc1 [RH-5849] | – | – | mortality at 25 mg/kg (Mythimna separata [1]): 70%; mortality at 50 mg/kg (Mythimna separata [4]): 100%; mortality at 10 mg/kg (Mythimna separata [5]): 0%
29 | CC(C)(C)N(NC(=O)c1ccc(Cl)cc1)C(=O)c1ccccc1 [HALOFENOZIDE] | 10% | 70% | mortality at 50 mg/kg (Mythimna separata [4]): 100%
